This passage reports IC50 results from PubChem BioAssay AID504518 (Sanford-Burnham Center for Chemical Genomics, 2011).

SMILES strings stand for the structures. Calls of active or inactive are those of the source.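 Rule for the calls: active = mean IC50 at or below 20 µM; inactive = the rest.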

Usually IC50 stands for the midpoint of a concentration-inhibition curve.

In this experiment the test system is HEK-293T NF-kB-Luc, TNFa-induced, luciferase luminescence 14 h. Nature of the experiment: inhibitors of TNFa-driven NF-kB luciferase in HEK-293T – cell-based, luminescence, selectivity assay for B-cell antigen receptor NF-kB inhibitors, SAR follow-up (AID 504518). The procedure, abridged: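 material = HEK-293-T cells carrying an NF-kB-driven luciferase reporter | amount = 6000 cells per well | buffer or medium = phenol-red-free DMEM | reagent = TNF-alpha stimulus at 0.1 ng/mL final | compound dosing = dose series, DMSO at most 1% | times = 14 h compound exposure at 37 °C, 5% CO2 | measured by = SteadyGlo luminescence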
Consider `CCC(C)NC(=O)CCc1nc(-c2ccc(C(C)C)cc2)no1` (stereo not drawn), for which the IC50 is 3.48 µM.

As for `Cc1oc(-c2ccccc2)nc1CSCC(=O)NC1CC1`, the IC50 was > 79 µM (inactive).

`CCOc1ccccc1-c1nc(CSCC(=O)O)c(C)o1`: the IC50 was > 79 µM (inactive).

As to `CCNC(=O)CCc1nc(-c2ccc(OCC)cc2)no1`, the IC50 is > 79 µM (inactive).

In the case of `CCOc1ccc(-c2nc(CSCC(=O)NC)c(C)o2)cc1`, the IC50 is > 79 µM (inactive).

`CCCCc1ccc(-c2noc(CCC(=O)NC)n2)cc1`: the IC50 was 1.98 µM.

As for `CCNC(=O)CCc1nc(-c2cccc(C)c2)no1`, the IC50 is > 79 µM (inactive).

With `CCNC(=O)CCc1nc(-c2cccc(F)c2)no1`, the IC50 was > 79 µM (inactive).

Consider `CCOc1ccc(-c2nc(CSCC(=O)O)c(C)o2)cc1`, for which the IC50 is 0.04 µM.

For the molecule `CCCOc1ccc(-c2nc(CSCC(=O)O)c(C)o2)cc1`, the IC50 is 0.03 µM.

Regarding `CCNC(=O)CCc1nc(-c2ccc(C(C)(C)C)cc2)no1`, the IC50 is 35.8 µM (inactive).

As to `CN(C)C(=O)CCc1nc(-c2ccc(C(C)(C)C)cc2)no1`, the IC50 is 42.2 µM (inactive).

`CCNC(=O)CCc1nc(-c2ccccc2)no1`: the IC50 was > 79 µM (inactive).

On to `CCCCOc1ccc(-c2nc(CSCC(=O)NCc3ccco3)c(C)o2)cc1`, for which the 50% inhibitory concentration (IC50) was 13.1 µM.

`CCCCc1ccc(-c2noc(CCC(=O)NCC)n2)cc1`: the half-inhibitory concentration (IC50) is 0.77 µM.

Regarding `CNC(=O)CCc1nc(-c2ccc(C(C)(C)C)cc2)no1`, the IC50 was 66.8 µM (inactive).

As for `CCCOc1ccc(-c2nc(CSCC(=O)NC3CC3)c(C)o2)cc1`, the IC50 was 31.5 µM (inactive).

For `CCOc1cccc(-c2nc(CSCC(=O)NC3CC3)c(C)o2)c1`, the IC50 is > 79 µM (inactive).

Turning to `CC(C)(C)c1ccc(-c2noc(CCC(=O)O)n2)cc1`, the half-inhibitory concentration (IC50) is 0.29 µM.

In the case of `CCOc1ccccc1-c1nc(CSCC(=O)NC2CC2)c(C)o1`, the IC50 is > 79 µM (inactive).

Regarding `CCNC(=O)CCc1nc(-c2cccc(OC)c2)no1`, the IC50 is > 79 µM (inactive).

Turning to `CC(C)(C)c1ccc(-c2noc(CCC(=O)NC3CC3)n2)cc1`, the half-maximal inhibitory concentration (IC50) is 12 µM.

For `CCOc1ccc(-c2nc(CSCC(=O)NC3CC3)c(-c3ccccc3)o2)cc1`, the IC50 is > 79 µM (inactive).

Consider `CCc1ccc(-c2noc(CCC(=O)NC(C)(C)C)n2)cc1`, for which the IC50 is 22 µM (inactive).

On to `CC(C)(C)c1ccc(-c2noc(CCC(=O)NC3CCC3)n2)cc1`, for which the half-maximal inhibitory concentration (IC50) was 1.18 µM.

`CCC(C)NC(=O)CCc1nc(-c2ccc(C(C)(C)C)cc2)no1` (stereo not drawn): the IC50 is 3 µM.

Consider `CCNC(=O)CCc1nc(-c2c(Cl)cccc2Cl)no1`, for which the IC50 was > 79 µM (inactive).

Turning to `CNC(=O)CCc1nc(-c2ccc(C(C)C)cc2)no1`, the IC50 is 56.9 µM (inactive).

With `CCNC(=O)CCc1nc(-c2ccccc2Cl)no1`, the IC50 was > 79 µM (inactive).

Consider `Cc1oc(-c2ccc(C(F)(F)F)cc2)nc1CSCC(=O)NC1CC1`, for which the IC50 is 24.4 µM (inactive).

For the molecule `Cc1ccc(-c2nc(CSCC(=O)NC3CC3)c(C)o2)cc1`, the IC50 is 71.1 µM (inactive).

`CCCCOc1ccc(-c2nc(CSCC(=O)O)c(C)o2)cc1`: the IC50 was 0.04 µM.

Take `CCNC(=O)CCc1nc(-c2ccc(C(C)C)cc2)no1`: the IC50 is 21.3 µM (inactive).

Take `COc1cccc(-c2cc(=O)c3cc(NC(=O)c4ccc(N(C)C)cc4)ccc3[nH]2)c1`: the IC50 was 15.2 µM.

Regarding `CCCCc1ccc(-c2noc(CCC(=O)NC(C)(C)C)n2)cc1`, the IC50 is 0.66 µM.

Regarding `CCOC(=O)CC(NC(=O)c1ccc(Br)cc1)c1ccc(F)c([N+](=O)[O-])c1` (stereo not drawn), the IC50 is 73.4 µM (inactive).

Take `Cc1oc(-c2ccc(OC(F)(F)F)cc2)nc1CSCC(=O)NC1CC1`: the IC50 is 27.9 µM (inactive).

As for `Cc1ccc(-c2nc(CSCC(=O)NCc3ccco3)c(C)o2)cc1`, the IC50 was 33.6 µM (inactive).

With `CCOc1ccc(-c2nc(CSCC(=O)N3CCOCC3)c(C)o2)cc1`, the IC50 was 64.6 µM (inactive).

Turning to `CCOc1ccc(-c2nc(CSCC(=O)N(C)C)c(C)o2)cc1`, the IC50 was 78.5 µM (inactive).

With `CCOc1ccc(-c2nc(CSCC(=O)NCc3ccco3)c(C)o2)cc1`, the IC50 is 21.4 µM (inactive).

Take `CCCCc1ccc(-c2noc(CCC(=O)NC3CC3)n2)cc1`: the IC50 was 0.55 µM.

For the molecule `CC(C)(C)c1ccc(-c2noc(CCC(N)=O)n2)cc1`, the IC50 is 0.78 µM.

For the molecule `C#CCNC(=O)CSCc1nc(-c2ccc(OCC)cc2)oc1C`, the IC50 is > 79 µM (inactive).

For the molecule `COc1cccc(-c2cc(=O)c3cc(NC(=O)c4ccccc4)ccc3[nH]2)c1`, the IC50 is > 79 µM (inactive).

As for `CCc1ccc(-c2noc(CCC(=O)NC(C)CC)n2)cc1` (stereo not drawn), the IC50 is 14.1 µM.

Turning to `CC(C)c1ccc(-c2noc(CCC(=O)NC(C)(C)C)n2)cc1`, the IC50 was 5 µM.

Turning to `COc1ccc(C(=O)Nc2ccc3[nH]c(-c4cccc(OC)c4)cc(=O)c3c2)cc1`, the IC50 is > 79 µM (inactive).

In the case of `CCCCOc1ccc(-c2nc(CSCC(=O)NC3CC3)c(C)o2)cc1`, the half-inhibitory concentration (IC50) is 11.1 µM.

For `COc1ccc(-c2nc(CSCC(=O)NCc3ccco3)c(C)o2)cc1`, the IC50 is 35.8 µM (inactive).

In the case of `Cc1oc(-c2ccc(OC(F)(F)F)cc2)nc1CSCC(=O)O`, the half-inhibitory concentration (IC50) is 0.11 µM.

`CCC(C)NC(=O)CCc1nc(-c2ccccc2)no1` (stereo not drawn): the IC50 was > 79 µM (inactive).

Turning to `CCc1ccc(-c2nc(CSCC(=O)NC3CC3)c(-c3ccccc3)o2)cc1`, the IC50 was > 79 µM (inactive).

With `CCOc1ccc(-c2noc(CCC(=O)O)n2)cc1`, the half-maximal inhibitory concentration (IC50) is 10.6 µM.

In the case of `COC(=O)CCc1nc(-c2ccc(C(C)(C)C)cc2)no1`, the 50% inhibitory concentration (IC50) was 0.22 µM.

Turning to `CCNC(=O)CCc1nc(-c2ccccc2C)no1`, the IC50 is > 79 µM (inactive).

Regarding `CCCCc1ccc(-c2noc(CCC(=O)NC(C)CC)n2)cc1` (stereo not drawn), the half-inhibitory concentration (IC50) is 0.51 µM.

Consider `CCc1ccc(-c2noc(CCC(=O)NC)n2)cc1`, for which the IC50 was > 79 µM (inactive).

For the molecule `CCN(CC)C(=O)CCc1nc(-c2ccc(C(C)(C)C)cc2)no1`, the IC50 was 16.8 µM.

For `CCc1ccc(-c2nc(CSCC(=O)NCc3ccco3)c(C)o2)cc1`, the IC50 was > 79 µM (inactive).

For the molecule `CCOc1ccc(-c2nc(CSCC(=O)NC3CCC3)c(C)o2)cc1`, the IC50 is 38.7 µM (inactive).

In the case of `Cc1oc(-c2ccc(C(F)(F)F)cc2)nc1CSCC(=O)O`, the IC50 is 0.38 µM.

In the case of `CNC(=O)CCc1nc(-c2ccccc2)no1`, the IC50 is > 79 µM (inactive).

Turning to `CCc1ccc(-c2nc(CSCC(=O)NC3CC3)c(C)o2)cc1`, the IC50 is 42.2 µM (inactive).

As for `CCOc1ccc(-c2nc(CSCC(=O)NCC3CC3)c(C)o2)cc1`, the IC50 is 55.4 µM (inactive).

For the molecule `CCCOc1ccc(-c2nc(CSCC(=O)NCc3ccco3)c(C)o2)cc1`, the 50% inhibitory concentration (IC50) is 9.74 µM.

For `COc1ccc(-c2nc(CSCC(=O)NC3CC3)c(C)o2)cc1`, the IC50 is > 79 µM (inactive).

In the case of `O=C(CCc1nc(-c2ccccc2)no1)NC1CC1`, the IC50 is > 79 µM (inactive).

Turning to `CCNC(=O)CCc1nc(-c2ccc(CC)cc2)no1`, the IC50 was 65.3 µM (inactive).

On to `CC(C)Nc1ccc(C(CC(=O)O)NC(=O)c2ccccc2)cc1[N+](=O)[O-]` (stereo not drawn), for which the IC50 was > 79 µM (inactive).

For the molecule `CC(C)c1ccc(-c2noc(CCC(=O)NC3CC3)n2)cc1`, the IC50 is 3.11 µM.

`Cc1oc(-c2ccccc2)nc1CSCC(=O)NCc1ccco1`: the IC50 is > 79 µM (inactive).

Consider `O=C(O)CCc1nc(-c2ccccc2)no1`, for which the IC50 is > 79 µM (inactive).

Take `CCOc1ccc(-c2nc(CSCC(=O)NC(C)(C)C)c(C)o2)cc1`: the IC50 was 37.7 µM (inactive).

As for `CCOc1ccc(-c2nc(CSCC(N)=O)c(C)o2)cc1`, the IC50 was > 79 µM (inactive).

`CCc1ccc(-c2noc(CCC(=O)NC3CC3)n2)cc1`: the IC50 is 21.1 µM (inactive).

`CCOc1ccc(-c2nc(CSCC(=O)NC3CC3)c(C)o2)cc1`: the IC50 is > 79 µM (inactive).

As to `CC(C)(C)NC(=O)CCc1nc(-c2ccccc2)no1`, the IC50 is > 79 µM (inactive).
